According to publication PMC5900894 (Chemmedchem, 2018):

How the values were obtained:
[1] = DOSY NMR diffusion coefficient / aggregation; assay type: physicochemical; conditions: FP7 500 μM alone, 310 K, 10 % DMSO in PBS 100 mM pH 5.5
Outline: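 Test glycolipid was diluted from a 50 mM DMSO stock into 100 mM PBS pH 5.5 (final DMSO 10 %) and examined at 500 μM by DOSY NMR. Spectra were recorded on the glycolipid alone, then after stepwise peptide additions up to [peptide]/[glycolipid] molar ratios of 0.06 or 0.1. Peptides came from 20 mM DMSO stocks.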

[2] = tested on: human peripheral blood mononuclear cells; experiment: IL‐1β production in LPS‐stimulated human PBMCs; assay type: cell-based; conditions: pre‐incubated 30 min, LPS 100 ng mL^−1, overnight; tested 0.1, 1, 5, 10 μM
Outline: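 PBMCs came from buffy coats diluted 1:1 in PBS and separated by density gradient centrifugation. Cells were washed, checked for viability with 0.1 % trypan blue, and resuspended in RPMI 1640 with 10 % FBS, penicillin and streptomycin in U-bottom wells. Test glycolipid alone or its 1:1 mix with peptide (0.1, 1, 5, 10 μM) was added 30 min before smooth LPS (100 ng mL⁻¹). IL-1β release was the read-out.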

D (diffusion coefficient of FP7) [1]: 6.31×10^−11 m^2 s^−1
SMILES: CCCCCCCCCCCCCC(=O)N[C@H]1[C@@H](OP(=O)(O)O)O[C@H](CO)[C@@H](OP(=O)(O)O)[C@@H]1OC(=O)CCCCCCCCCCCCC [FP7]
concentration halving the amount of IL‐1β released [2]: 5 µM
